PG9 binder: small molecules binding HIV-1 gp120 antibody PG9. inhibition, % at 6.7 µM. TR-FRET gp120-PG9 antibody binding. AID 624416. 360,000 tested, 0.43% active; in the data active = inhibition above about 8.5%
MC4R antagonist: blocks human MC4R cAMP signaling | AID 540295 | 360,000 tested, 0.48% active | inhibition, % at 6.5 µM | MC4R-expressing cells, MTII-stimulated cAMP, LANCE TR-FRET | P32245;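 active = inhibition above its plate's cutoff, the mean of tested wells on that plate plus 3 SD, cut at about 29% in these data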;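 also: 0% = Melanotan II alone and 100% = Melanotan II plus saturating MCL0020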
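Assay system: U2OS-MC4R stable cell line; Also added: Melanotan II; Technique: Eu-cAMP/anti-cAMP TR-FRET, emission 671 nm; Times: 30-min compound, 1-h challenge, 1-h detection, room temperature.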
NTR1 ag: agonists of human neurotensin receptor NTR1; NTR1-U2OS beta-arrestin-GFP spot imaging, agonist mode; activation, % at 20 µM; 330,000 tested, 0.17% active;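 active = activation at or above 40% of the spot to cytoplasm intensity ratio, with at least 20 cells analyzed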;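 also: 0% = DMSO without peptide and 100% = 100 nM NTR1 peptide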
Rev-erbA mod: Rev-erb alpha (human) modulation. P20393. Rev-erbα–FITC-DNA binding, fluorescence polarization, 90 min. activity, % at 10 µM. 370,000 tested, 0.79% active;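 active = activity above about 14%, limit read from the data; passing the limit was not always enough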;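 also: 0% = DMSO wells with 35 nM protein and 100% = DMSO wells with 750 nM protein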
Target sequence (P20393 whole entry, looked up): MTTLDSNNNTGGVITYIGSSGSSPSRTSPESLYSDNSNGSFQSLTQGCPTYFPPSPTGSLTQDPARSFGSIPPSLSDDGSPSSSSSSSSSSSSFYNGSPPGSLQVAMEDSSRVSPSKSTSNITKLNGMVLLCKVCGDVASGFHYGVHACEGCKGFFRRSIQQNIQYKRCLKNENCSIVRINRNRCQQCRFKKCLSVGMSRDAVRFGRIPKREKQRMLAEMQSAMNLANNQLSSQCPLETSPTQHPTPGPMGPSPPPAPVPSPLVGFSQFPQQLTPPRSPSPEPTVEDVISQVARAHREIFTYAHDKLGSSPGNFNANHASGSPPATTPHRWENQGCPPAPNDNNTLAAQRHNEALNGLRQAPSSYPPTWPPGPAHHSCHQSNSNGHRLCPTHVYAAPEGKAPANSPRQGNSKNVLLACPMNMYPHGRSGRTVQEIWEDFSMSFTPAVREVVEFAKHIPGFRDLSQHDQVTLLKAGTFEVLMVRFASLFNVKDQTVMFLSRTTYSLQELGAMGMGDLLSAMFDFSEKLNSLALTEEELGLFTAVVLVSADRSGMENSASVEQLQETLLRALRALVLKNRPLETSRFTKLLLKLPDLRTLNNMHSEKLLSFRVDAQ
MC4R ag barr: human MC4R agonism via beta-arrestin | 360,000 tested, 0.98% active | AID 540308 | activation, % at 8.9 µM | P32245 | U2OS MC4R beta-arrestin complementation, luminescence; percent of melanotan II response, DMSO zero;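 active = activation above a per-plate cutoff, the mean activation of sample wells on that plate plus 3 SD, cut at about 8% in these data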
MC4R barr conf: human MC4R beta-arrestin agonism confirmation; 2,400 tested, 31% active; shares compounds with MC4R ag barr; AID 602192; U2OS MC4R beta-arrestin recruitment, luminescence; scaled DMSO 0%, Melanotan II 100%; activation, % at 8.9 µM;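 active = mean activation across replicates above the hit cutoff set in the earlier primary screen, cut at about 8% in these data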
MOR-DOR barr ag: OPRM1-OPRD1 heterodimer agonism counter-screen; U2OS PathHunter beta-arrestin, beta-gal luminescence; percent of deltorphin B response, DMSO zero; 2,400 tested, 5.8% active; activation, % at 9.2 µM; AID 602194; shares compounds with MC4R ag barr;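 active = mean activation across replicates exceeds the hit threshold derived in the earlier primary screen, cut at about 18% in these data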;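 also: 100% = deltorphin B at 0.9 µM final and 0% = DMSO alone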
PG9 binder conf: PG9 antibody binding, confirmed | shares compounds with PG9 binder | TR-FRET PG9 antibody binding, biochemical | inhibition, % at 6.7 µM | 1,500 tested, 90% active | AID 651571; in the data active = inhibition above about 9%
PGV04 Ab binding: PGV04 control antibody binding, counter-screen | inhibition, % at 6.7 µM | 1,500 tested, 95% active | AID 651604 | shares compounds with PG9 binder | TR-FRET PGV04 antibody-gp120 binding, biochemical; in the data active = inhibition above about 9.5%
PG9 bind DR: PG9 antibody binding, dose response; TR-FRET PG9 antibody-gp120 binding inhibition; shares compounds with PG9 binder; IC50, µM; AID 651848; 95 tested, under 10 active; in the data active = IC50 below about 10 µM
PGV04 binding DR: PGV04 binding, dose response counter-screen; TR-FRET binding to control antibody PGV04; shares compounds with PG9 binder; AID 651937; IC50, µM; 95 tested, 20% active
PG126 DR counter: binds control antibody PG126 in PG9 counter-screen. 95 tested, 20% active. AID 651939. TR-FRET binding to antibody PG126, counterscreen. IC50, µM. shares compounds with PG9 binder
Rev-erbA confirm: Rev-erb alpha (human) modulation, hit confirmation | Rev-erb alpha FITC-DNA binding, fluorescence polarization, 90 min | shares compounds with Rev-erbA mod | activation, % at 25 µM | 3,000 tested, 61% active;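 active = activation at or above a set limit, or at least 3 SD above the negative control mean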;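 also: 0% = 35 nM protein with DMSO and 100% = 750 nM protein high control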
RORg DNA counter: counter-screen for Rev-erb alpha modulators: RORgamma DNA binding. AID 1259320. IC50, µM. purified RORgamma protein-FITC-DNA binding, fluorescence polarization. 910 tested, 8% active. shares compounds with Rev-erbA mod;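 active = Compounds whose fitted half-maximal concentration for disrupting protein-DNA binding is below 10 micromolar; the record names Rev-erb in its text, so the target is in doubt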
* = called active by the depositor; i = inactive; . = no result shown. Most compounds without a hit are left out; they make up all but 2.5% or so of the library. Rule as the data show it, unless noted: active = IC50 below about 9 µM; inactive = the rest.

SMILES	PG9 binder	MC4R antagonist	NTR1 ag	Rev-erbA mod	MC4R ag barr	MC4R barr conf	MOR-DOR barr ag	PG9 binder conf	PGV04 Ab binding	Rev-erbA confirm	others
Cc1nc2ccc(NC(=O)c3ccc(F)cc3F)cc2c(=O)[nH]1	.	.	.	-2	.	.	.	.	.	.
C[C@@H]1ON(C)[C@H]2C[C@H]3c4cc(Br)ccc4CCN3C[C@@H]12	-1	.	.	0	.	.	.	.	.	.
O=C(Nc1ccon1)c1sc2cc(F)ccc2c1Cl	15*	7	0	34*	4	.	.	24*	46*	22*
Cc1nc2c(ccc3nc(NC(=O)c4ccc5c(c4)OCCO5)sc32)s1	1	6	3	56*	11*	-3	5	.	.	27*
CCC(=O)OCCCN1CCC2(CCCCC2)C1=O	.	.	.	-2	.	.	.	.	.	.
O=C1NC[C@H](Cc2ccccc2)N(CCc2cc(C(F)(F)F)cc(C(F)(F)F)c2)C1=O	1	.	.	-7	.	.	.	.	.	.
Cc1ccc(NC(=O)COc2coc(CN3CCc4ccccc43)cc2=O)c(C)c1	-4	2	0	1	-2	.	.	.	.	.
COc1ccc(C(C)=O)cc1CSc1nc2ccccc2c(=O)n1-c1ccccc1	4	-24	9	36*	16*	3	2	.	.	36*	RORg DNA counter=>40
CCCCCc1ccc(OCCCC[n+]2cccc(C)c2)c(CCCCC)c1	0	11	6	21*	16*	13*	6	.	.	28*
CC(=O)Nc1ccc(C(=O)Nc2cccc(S(=O)(=O)N(C)c3ccccc3)c2)cc1	4	8	1	4	1	.	.	.	.	.
CCOc1ccccc1-c1nc(-c2ccc(NC(=O)Cc3ccc(OC)cc3)cc2)no1	-1	-13	14	43*	21*	25*	21*	.	.	70*	RORg DNA counter=>40
Cc1cc(C)c(Cn2c(=O)n(CCCC(=O)NCc3ccco3)c(=O)c3sccc32)c(C)c1	18*	0	-1	16	33*	-1	7	21*	26*	.
C=CCN1[C@H](C)COc2cccc(N3CCCC3)c2S1(=O)=O	.	.	.	-2	.	.	.	.	.	.
O=C(CSc1nnc(-c2n[nH]c3ccccc23)n1-c1ccccc1)Nc1cccc(Cl)c1	2	10	21	7	8	.	.	.	.	.
O=C1CCC2(CCC(c3ccccc3)CC2)N1CCO (stereo not drawn)	.	.	.	-5	.	.	.	.	.	.
COc1ccc(C(C)=O)cc1COC(=O)c1ccc(OCc2c(C)noc2C)cc1	7	1	4	16*	16*	9.2*	3	.	.	12
O=C(CCSc1nnc2ccc3ccccc3n12)Nc1ccc(F)cc1	23*	8	-2	44*	39*	4	8	7	21*	22*
CCc1ccc(NC(=O)CSc2nnc(-c3n[nH]c4ccccc34)n2-c2ccccc2)cc1	9.8*	4	6	34*	10*	5	9	15*	24*	38*	RORg DNA counter=>40
Cc1sc2nc(SCC(=O)NCc3ccco3)n(CCc3ccccc3)c(=O)c2c1C	28*	4	4	61*	48*	0	38*	30*	34*	62*	RORg DNA counter=i
COc1ccccc1C(=O)Nc1nc2ccc(S(C)(=O)=O)cc2s1	19*	4	1	49*	14*	-1	4	27*	37*	31*
O=C(CSc1ncnc2c1oc1ccccc12)Nc1cccc(Cl)c1	81*	10	12	430*	13*	0	5	81*	94*	371*	RORg DNA counter=i
COc1cc(NC(=O)c2ccc(-c3ccc(F)c(F)c3)c3ccoc23)cc(OC)c1OC	-1	7	.	18*	14*	5	5	.	.	-1
O=C(COc1ccccc1)Nc1nc2cc3c(cc2s1)OCCO3	2	5	2	76*	14*	6	1	.	.	50*	RORg DNA counter=>40
COc1cccc(-c2ccc(C#N)c(SCC(=O)NCc3ccco3)n2)c1	11*	2	1	2	19*	-3	17	20*	36*	.
Cc1cc(=O)[nH]c(N/N=C/c2ccccc2Cl)n1	-1	4	0	0	-1	.	.	.	.	.
SMILES	PG9 binder	MC4R antagonist	NTR1 ag	Rev-erbA mod	MC4R ag barr	MC4R barr conf	MOR-DOR barr ag	PG9 binder conf	PGV04 Ab binding	Rev-erbA confirm	others
COc1ccc(-c2cc(C(F)(F)F)nc(SCC(=O)NCc3cccs3)n2)cc1	13*	3	15	22	16*	-2	2	8	9	.
CC(=O)OCC1OC(n2c3c(cc(C#N)c2=S)CCCC3)C(OC(C)=O)C(OC(C)=O)C1OC(C)=O (stereo not drawn)	0	4	.	18	-1	.	.	.	.	.
CCS(=O)(=O)N1CCN(c2ccc(C(=O)NC34CC5CC(CC(C5)C3)C4)cc2[N+](=O)[O-])CC1	0	1	4	-4	-1	.	.	.	.	.
COc1ccccc1C(=O)N1CCC2CCN(C(=O)OC(C)(C)C)C2C1 (stereo not drawn)	2	.	.	-4	.	.	.	.	.	.
Cc1cc(C)cc(NC(=O)CCc2nc3sc4c(c3c(=O)[nH]2)CCCC4)c1	11*	10	8	30*	13*	5	3	17*	23*	8
CO/N=C/NC(=O)NOCc1ccc(Cl)cc1Cl	2	2	2	-10	-1	.	.	.	.	.
O=C(Nc1ccc2c(c1)C(=O)N(c1ccccc1)C2=O)c1cccs1	22*	8	2	20*	3	.	.	29*	40*	-6

Screening results from PubChem BioAssay.
